Results reported in the M2OR odorant receptor database.

Tests used:
Conditions in all cases: stereoisomer not certain
UniProt A2ATE5 = biological target: T1, UniProt A2ATE5
T1 sequence (whole entry): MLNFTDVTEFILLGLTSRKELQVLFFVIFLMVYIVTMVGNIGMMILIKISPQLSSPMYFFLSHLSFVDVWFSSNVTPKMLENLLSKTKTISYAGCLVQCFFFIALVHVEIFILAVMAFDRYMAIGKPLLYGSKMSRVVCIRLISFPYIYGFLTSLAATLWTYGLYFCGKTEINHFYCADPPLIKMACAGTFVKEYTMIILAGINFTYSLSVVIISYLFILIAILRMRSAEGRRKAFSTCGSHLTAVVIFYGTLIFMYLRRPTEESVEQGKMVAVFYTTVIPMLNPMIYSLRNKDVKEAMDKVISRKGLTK
Summary of the method: (§1)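 Each entry records the cell line, G-protein, co-transfected protein and tags used. Methods varied with the source, often transient luciferase assays in mammalian cell lines. A receptor–molecule pair is called responsive (active) if the original authors judged its signal statistically different from baseline and non-responsive (inactive) otherwise.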

UniProt A2AVB0 = biological target: T2, UniProt A2AVB0
T2 sequence (whole entry): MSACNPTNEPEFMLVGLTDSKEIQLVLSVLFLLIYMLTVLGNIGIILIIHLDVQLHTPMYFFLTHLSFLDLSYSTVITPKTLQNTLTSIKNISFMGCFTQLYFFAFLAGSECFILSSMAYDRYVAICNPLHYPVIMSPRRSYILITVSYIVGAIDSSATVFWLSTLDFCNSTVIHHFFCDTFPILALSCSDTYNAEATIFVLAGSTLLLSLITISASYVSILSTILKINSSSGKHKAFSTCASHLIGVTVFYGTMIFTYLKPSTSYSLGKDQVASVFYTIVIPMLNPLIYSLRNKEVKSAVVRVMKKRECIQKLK
Summary of the method: as §1

UniProt E9PVX1 = biological target: T3, UniProt E9PVX1
T3 sequence (whole entry): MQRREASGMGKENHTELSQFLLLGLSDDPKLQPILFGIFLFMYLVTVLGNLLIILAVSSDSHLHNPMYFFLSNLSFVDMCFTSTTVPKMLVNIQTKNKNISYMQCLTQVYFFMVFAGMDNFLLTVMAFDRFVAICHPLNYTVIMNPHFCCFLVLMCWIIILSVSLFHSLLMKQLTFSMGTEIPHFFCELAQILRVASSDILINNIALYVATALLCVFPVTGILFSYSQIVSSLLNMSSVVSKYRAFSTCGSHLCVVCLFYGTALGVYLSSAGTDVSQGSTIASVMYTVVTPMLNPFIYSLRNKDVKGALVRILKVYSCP
Summary of the method: as §1

UniProt E9PZ66 = biological target: T4, UniProt E9PZ66
T4 sequence (whole entry): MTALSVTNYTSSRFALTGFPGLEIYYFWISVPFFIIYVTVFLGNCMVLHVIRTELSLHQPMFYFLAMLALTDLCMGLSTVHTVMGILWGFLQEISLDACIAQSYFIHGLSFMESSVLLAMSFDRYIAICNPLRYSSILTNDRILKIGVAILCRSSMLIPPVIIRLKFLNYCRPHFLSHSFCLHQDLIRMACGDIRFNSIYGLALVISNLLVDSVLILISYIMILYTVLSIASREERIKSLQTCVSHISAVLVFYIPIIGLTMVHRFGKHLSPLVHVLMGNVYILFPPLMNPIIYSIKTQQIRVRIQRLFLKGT
Summary of the method: as §1

UniProt E9Q4X7 = biological target: T5, UniProt E9Q4X7
T5 sequence (whole entry): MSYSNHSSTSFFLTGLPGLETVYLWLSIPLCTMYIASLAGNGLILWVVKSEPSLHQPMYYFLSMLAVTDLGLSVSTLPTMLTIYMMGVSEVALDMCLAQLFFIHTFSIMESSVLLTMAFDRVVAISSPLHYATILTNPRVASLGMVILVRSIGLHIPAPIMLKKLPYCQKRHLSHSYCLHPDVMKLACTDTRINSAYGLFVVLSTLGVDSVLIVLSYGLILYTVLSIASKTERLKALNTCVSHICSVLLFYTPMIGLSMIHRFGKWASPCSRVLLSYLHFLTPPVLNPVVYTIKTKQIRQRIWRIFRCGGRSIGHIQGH
Summary of the method: as §1

UniProt E9Q546 = biological target: T6, UniProt E9Q546
T6 sequence (whole entry): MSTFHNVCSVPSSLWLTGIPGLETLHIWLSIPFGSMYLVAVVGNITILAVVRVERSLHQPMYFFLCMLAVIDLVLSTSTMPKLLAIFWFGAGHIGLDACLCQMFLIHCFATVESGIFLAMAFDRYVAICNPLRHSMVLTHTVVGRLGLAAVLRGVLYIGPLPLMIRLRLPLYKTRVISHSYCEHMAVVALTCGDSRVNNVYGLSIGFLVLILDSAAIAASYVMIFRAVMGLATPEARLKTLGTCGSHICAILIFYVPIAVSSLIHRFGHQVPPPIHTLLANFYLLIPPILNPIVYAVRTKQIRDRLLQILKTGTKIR
Summary of the method: as §1

UniProt E9Q6Z7 = biological target: T7, UniProt E9Q6Z7
T7 sequence (whole entry): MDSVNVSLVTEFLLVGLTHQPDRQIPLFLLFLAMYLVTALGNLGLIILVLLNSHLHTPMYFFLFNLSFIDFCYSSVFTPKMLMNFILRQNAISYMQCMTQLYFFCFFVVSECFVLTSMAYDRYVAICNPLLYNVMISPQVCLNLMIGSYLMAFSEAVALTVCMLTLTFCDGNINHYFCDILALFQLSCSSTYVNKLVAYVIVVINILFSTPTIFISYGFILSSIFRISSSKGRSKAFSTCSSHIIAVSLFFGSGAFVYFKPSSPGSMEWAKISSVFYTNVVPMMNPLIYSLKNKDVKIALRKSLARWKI
Summary of the method: as §1

UniProt E9PXN3 = biological target: T8, UniProt E9PXN3
T8 sequence (whole entry): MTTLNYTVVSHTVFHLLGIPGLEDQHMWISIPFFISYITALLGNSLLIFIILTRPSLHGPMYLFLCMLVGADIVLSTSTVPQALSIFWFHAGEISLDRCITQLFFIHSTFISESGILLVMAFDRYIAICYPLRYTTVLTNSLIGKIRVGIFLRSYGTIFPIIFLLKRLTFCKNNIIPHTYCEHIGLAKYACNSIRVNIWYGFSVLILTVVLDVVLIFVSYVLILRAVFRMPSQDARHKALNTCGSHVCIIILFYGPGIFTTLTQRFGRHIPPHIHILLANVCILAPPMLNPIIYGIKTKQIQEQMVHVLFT
Summary of the method: as §1

UniProt A2AVB5 = biological target: T9, UniProt A2AVB5
T9 sequence (whole entry): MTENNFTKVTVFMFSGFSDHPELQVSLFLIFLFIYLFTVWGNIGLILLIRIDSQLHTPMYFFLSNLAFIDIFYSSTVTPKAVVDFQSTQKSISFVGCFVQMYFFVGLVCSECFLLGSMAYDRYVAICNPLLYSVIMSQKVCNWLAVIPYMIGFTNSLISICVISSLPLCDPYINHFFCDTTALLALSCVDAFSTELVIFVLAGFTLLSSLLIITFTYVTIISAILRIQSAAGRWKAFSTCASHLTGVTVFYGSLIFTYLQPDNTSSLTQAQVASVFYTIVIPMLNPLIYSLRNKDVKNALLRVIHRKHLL
Summary of the method: as §1

UniProt B2RVX8 = biological target: T10, UniProt B2RVX8
T10 sequence (whole entry): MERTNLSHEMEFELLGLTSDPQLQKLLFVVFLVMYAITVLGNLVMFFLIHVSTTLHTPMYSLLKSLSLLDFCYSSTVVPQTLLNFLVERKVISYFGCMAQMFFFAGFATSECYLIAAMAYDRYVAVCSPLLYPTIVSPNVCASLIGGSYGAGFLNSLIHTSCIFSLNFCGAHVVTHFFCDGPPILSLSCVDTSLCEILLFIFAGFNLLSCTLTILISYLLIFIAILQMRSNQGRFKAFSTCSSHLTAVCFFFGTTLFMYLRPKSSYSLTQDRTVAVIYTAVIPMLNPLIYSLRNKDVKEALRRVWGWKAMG
Summary of the method: as §1

UniProt K7N609 = biological target: T11, UniProt K7N609
T11 sequence (whole entry): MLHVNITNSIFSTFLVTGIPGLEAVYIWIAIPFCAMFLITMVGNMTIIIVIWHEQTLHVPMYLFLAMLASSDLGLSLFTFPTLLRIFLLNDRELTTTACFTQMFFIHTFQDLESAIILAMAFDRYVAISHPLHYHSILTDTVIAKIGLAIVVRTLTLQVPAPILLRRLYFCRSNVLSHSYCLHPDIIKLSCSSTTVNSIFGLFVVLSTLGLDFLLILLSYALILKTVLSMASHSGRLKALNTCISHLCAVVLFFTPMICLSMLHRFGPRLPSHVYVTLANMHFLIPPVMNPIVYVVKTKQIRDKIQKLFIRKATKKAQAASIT
Summary of the method: as §1

UniProt E1BM68 = biological target: T12, UniProt E1BM68
T12 sequence (whole entry): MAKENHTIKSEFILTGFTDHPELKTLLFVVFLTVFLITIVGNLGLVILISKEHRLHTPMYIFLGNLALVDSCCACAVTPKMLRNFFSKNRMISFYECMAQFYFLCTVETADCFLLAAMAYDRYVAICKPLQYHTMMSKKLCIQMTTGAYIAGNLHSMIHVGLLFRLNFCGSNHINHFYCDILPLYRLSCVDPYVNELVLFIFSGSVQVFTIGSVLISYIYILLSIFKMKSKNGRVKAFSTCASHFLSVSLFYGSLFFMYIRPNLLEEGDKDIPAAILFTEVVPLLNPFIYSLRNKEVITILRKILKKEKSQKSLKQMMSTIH
Summary of the method: as §1

UniProt E9QAT7 = biological target: T13, UniProt E9QAT7
T13 sequence (whole entry): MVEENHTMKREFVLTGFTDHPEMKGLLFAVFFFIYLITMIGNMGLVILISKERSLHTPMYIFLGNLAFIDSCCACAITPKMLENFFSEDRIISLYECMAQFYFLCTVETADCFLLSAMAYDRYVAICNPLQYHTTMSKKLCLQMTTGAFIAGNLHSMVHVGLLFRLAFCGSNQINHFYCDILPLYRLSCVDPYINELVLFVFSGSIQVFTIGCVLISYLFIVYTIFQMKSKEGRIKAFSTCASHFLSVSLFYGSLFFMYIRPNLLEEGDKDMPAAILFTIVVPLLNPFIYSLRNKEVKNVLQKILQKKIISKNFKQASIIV
Summary of the method: as §1

| SMILES | odorant receptor agonist call (UniProt A2ATE5) | odorant receptor agonist call (UniProt A2AVB0) | odorant receptor agonist call (UniProt E9PVX1) | odorant receptor agonist call (UniProt E9PZ66) | odorant receptor agonist call (UniProt E9Q4X7) | odorant receptor agonist call (UniProt E9Q546) | odorant receptor agonist call (UniProt E9Q6Z7) | odorant receptor agonist call (UniProt E9PXN3) | odorant receptor agonist call (UniProt A2AVB5) | odorant receptor agonist call (UniProt B2RVX8) | odorant receptor agonist call (UniProt K7N609) | odorant receptor agonist call (UniProt E1BM68) | odorant receptor agonist call (UniProt E9QAT7) |
| --- | --- | --- | --- | --- | --- | --- | --- | --- | --- | --- | --- | --- | --- |
| CC(C)CCN | inactive | inactive | inactive | inactive | inactive | inactive | inactive | – | – | – | – | – | – |
| CCc1ccccc1O | inactive | inactive | inactive | inactive | inactive | inactive | inactive | – | – | – | – | – | – |
| CC(CC=O)CCCC(C)(C)O (stereo not given) | inactive | inactive | inactive | inactive | inactive | inactive | inactive | – | – | – | – | – | – |
| O=C(O)CCCCCBr | inactive | inactive | inactive | inactive | inactive | inactive | inactive | inactive | – | – | – | – | – |
| CCCCCCCC(C)=O | inactive | inactive | inactive | inactive | inactive | inactive | inactive | – | inactive | inactive | inactive | – | – |
| CCC(C)c1nccnc1OC (stereo not given) | inactive | inactive | inactive | inactive | inactive | inactive | inactive | – | – | – | – | active | inactive |
| OCCCCCCCCCO | inactive | inactive | inactive | inactive | inactive | inactive | inactive | – | – | – | – | – | – |
